Data set [1] in a line: Mean residence time (0 to t) in Sprague-Dawley rat at 1 mg/kg, iv. In kind it is ADME, organism-based. Particulars: in vivo. A digest of the protocol: (§1)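 Sprague Dawley rats given a single i.v. dose of 1 mg/kg or an oral dose of 10 mg/kg. Plasma AUC(0-t), AUC(0-∞), MRT(0-t), T1/2, Tmax and Cmax were derived and reported as mean±SD.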
Data set [2] can be described thus: Tmax in Sprague-Dawley rat at 10 mg/kg, po. The conditions noted are these: in vivo. In kind it is ADME, organism-based. A digest of the protocol:
as §1

The target of data set [3] is T1, Mitogen-activated protein kinase 14 (Homo sapiens, UniProt Q16539). The data set is described as follows: Inhibition of full-length recombinant human GST-tagged p38alpha expressed in Escherichia coli by Z'-LYTE assay.
T1 sequence (Q16539 whole entry): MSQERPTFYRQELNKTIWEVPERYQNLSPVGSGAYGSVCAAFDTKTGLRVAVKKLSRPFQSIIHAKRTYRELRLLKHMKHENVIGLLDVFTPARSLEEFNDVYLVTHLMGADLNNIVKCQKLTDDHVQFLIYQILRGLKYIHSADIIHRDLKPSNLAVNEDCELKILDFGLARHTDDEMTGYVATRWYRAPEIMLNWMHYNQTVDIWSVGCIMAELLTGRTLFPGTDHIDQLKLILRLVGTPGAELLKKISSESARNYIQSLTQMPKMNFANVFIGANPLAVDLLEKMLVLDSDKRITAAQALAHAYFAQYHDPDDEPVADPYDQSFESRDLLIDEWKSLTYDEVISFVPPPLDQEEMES
Data set [4] can be described thus: Growth inhibition of CHO cells after 72 hrs by CellTiter-Glo or CCK-8 assay. In kind it is cell-based, Cricetulus griseus. Particulars: chinese hamster.
The target in data set [5] is T2, Epithelial discoidin domain-containing receptor 1 (Homo sapiens, UniProt Q08345). As to the kind of experiment: Binding affinity to human DDR1 (565 to 876 amino acid residues) expressed in bacterial expression system assessed as percent control number at 1 uM by KINOMEscan assay. A digest of the protocol: (§2)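 KINOMEscan competition binding panel of 468 kinases, with the compound tested at 1 µM. Binding is expressed as percent of control relative to DMSO.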
T2 sequence (Q08345 whole entry, the tested form may be a part): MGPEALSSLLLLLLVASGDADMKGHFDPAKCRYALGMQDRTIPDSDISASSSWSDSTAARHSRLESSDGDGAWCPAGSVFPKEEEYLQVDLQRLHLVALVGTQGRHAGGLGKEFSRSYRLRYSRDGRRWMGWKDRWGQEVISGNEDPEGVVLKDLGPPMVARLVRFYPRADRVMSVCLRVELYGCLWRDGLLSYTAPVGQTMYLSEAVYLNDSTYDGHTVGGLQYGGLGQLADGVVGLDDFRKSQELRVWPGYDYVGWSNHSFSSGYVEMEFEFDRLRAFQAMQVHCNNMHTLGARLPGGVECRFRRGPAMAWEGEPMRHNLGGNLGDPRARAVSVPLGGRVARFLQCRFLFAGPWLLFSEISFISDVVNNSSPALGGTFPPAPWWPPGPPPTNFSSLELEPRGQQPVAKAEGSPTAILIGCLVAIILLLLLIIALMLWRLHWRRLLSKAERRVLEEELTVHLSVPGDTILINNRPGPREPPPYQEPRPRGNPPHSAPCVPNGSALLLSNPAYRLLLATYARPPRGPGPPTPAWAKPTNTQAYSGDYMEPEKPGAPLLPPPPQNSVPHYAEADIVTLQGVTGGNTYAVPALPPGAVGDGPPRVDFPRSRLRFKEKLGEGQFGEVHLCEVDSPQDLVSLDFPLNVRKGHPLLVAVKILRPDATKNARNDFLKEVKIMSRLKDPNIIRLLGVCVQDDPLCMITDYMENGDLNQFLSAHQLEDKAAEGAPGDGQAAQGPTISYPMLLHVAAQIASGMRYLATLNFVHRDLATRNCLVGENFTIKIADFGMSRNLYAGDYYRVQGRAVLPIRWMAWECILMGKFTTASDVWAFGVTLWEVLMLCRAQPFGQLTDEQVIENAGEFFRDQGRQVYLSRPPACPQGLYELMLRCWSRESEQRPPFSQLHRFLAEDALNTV

In data set [6] the target is Platelet-derived growth factor receptor alpha (Homo sapiens) (UniProt P16234). As to the kind of experiment: Inhibition of recombinant TEL-fused PDGFR-alpha (unknown origin) expressed in mouse BAF3 cells assessed as growth inhibition after 72 hrs by CellTiter-Glo or CCK-8 assay. It is filed as cell-based. The procedure, abridged: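 Isogenic murine BaF3 cells transformed with TEL-fused kinases, whose proliferation depends on the fused kinase, were used. Parental BaF3 cells served as the general selectivity counter-screen. The anti-proliferative read-out was reported as GI50.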
Platelet-derived growth factor receptor alpha (Homo sapiens), sequence (P16234 whole entry, the tested form may be a part): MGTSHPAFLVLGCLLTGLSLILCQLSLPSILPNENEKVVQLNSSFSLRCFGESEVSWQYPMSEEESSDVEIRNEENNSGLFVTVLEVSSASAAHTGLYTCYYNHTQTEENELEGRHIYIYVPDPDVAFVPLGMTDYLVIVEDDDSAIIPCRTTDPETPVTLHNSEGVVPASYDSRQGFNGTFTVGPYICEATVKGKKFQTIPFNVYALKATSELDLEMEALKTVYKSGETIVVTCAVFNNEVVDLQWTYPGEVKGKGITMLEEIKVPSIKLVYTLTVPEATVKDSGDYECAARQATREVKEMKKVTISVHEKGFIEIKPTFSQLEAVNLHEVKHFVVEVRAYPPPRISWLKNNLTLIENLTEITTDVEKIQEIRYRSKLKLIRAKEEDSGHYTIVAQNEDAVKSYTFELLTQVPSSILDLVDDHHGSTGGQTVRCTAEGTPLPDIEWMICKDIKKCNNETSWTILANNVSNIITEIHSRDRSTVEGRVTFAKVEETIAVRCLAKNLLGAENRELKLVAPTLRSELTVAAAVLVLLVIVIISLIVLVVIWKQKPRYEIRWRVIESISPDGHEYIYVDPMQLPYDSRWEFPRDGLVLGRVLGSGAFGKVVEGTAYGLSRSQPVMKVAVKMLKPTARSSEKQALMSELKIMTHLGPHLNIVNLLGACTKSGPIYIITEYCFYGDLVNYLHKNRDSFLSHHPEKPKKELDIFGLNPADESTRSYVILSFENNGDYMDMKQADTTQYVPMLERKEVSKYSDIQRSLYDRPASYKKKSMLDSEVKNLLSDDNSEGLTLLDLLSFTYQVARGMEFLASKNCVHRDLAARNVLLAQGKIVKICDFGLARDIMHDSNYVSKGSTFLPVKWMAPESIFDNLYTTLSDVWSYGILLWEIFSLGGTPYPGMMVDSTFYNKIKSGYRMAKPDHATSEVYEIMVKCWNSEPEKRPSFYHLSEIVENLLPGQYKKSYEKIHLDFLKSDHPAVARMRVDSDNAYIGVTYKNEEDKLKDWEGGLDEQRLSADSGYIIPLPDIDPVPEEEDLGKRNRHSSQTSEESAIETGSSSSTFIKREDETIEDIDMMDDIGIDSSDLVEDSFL

Data set [7] is described as follows: Growth inhibition of CHL cells after 72 hrs by CellTiter-Glo or CCK-8 assay. In kind it is cell-based, Cricetulus griseus. The conditions noted are these: chinese hamster.
A further data set concerns ACHN. The data set is described as follows: Growth inhibition of human ACHN cells after 72 hrs by CellTiter-Glo or CCK-8 assay. It is filed as functional.
Data set [8] is described as follows: AUC (0 to t) in Sprague-Dawley rat at 10 mg/kg, po up to 24 hrs. The conditions noted are these: in vivo. On the set-up: time < 24 hr, dose 10 mg/kg, route oral. It is filed as ADME, organism-based. A digest of the protocol: as §1
For data set [9], the target named is Tyrosine-protein kinase ABL1 (Homo sapiens) (UniProt P00519). The data set is described as follows: Binding affinity to human phosphorylated ABL1 (229 to 512 amino acid residues) expressed in mammalian expression system assessed as percent control number at 1 uM by KINOMEscan assay. A digest of the protocol: as §2
Tyrosine-protein kinase ABL1 (Homo sapiens), sequence (P00519 whole entry, the tested form may be a part): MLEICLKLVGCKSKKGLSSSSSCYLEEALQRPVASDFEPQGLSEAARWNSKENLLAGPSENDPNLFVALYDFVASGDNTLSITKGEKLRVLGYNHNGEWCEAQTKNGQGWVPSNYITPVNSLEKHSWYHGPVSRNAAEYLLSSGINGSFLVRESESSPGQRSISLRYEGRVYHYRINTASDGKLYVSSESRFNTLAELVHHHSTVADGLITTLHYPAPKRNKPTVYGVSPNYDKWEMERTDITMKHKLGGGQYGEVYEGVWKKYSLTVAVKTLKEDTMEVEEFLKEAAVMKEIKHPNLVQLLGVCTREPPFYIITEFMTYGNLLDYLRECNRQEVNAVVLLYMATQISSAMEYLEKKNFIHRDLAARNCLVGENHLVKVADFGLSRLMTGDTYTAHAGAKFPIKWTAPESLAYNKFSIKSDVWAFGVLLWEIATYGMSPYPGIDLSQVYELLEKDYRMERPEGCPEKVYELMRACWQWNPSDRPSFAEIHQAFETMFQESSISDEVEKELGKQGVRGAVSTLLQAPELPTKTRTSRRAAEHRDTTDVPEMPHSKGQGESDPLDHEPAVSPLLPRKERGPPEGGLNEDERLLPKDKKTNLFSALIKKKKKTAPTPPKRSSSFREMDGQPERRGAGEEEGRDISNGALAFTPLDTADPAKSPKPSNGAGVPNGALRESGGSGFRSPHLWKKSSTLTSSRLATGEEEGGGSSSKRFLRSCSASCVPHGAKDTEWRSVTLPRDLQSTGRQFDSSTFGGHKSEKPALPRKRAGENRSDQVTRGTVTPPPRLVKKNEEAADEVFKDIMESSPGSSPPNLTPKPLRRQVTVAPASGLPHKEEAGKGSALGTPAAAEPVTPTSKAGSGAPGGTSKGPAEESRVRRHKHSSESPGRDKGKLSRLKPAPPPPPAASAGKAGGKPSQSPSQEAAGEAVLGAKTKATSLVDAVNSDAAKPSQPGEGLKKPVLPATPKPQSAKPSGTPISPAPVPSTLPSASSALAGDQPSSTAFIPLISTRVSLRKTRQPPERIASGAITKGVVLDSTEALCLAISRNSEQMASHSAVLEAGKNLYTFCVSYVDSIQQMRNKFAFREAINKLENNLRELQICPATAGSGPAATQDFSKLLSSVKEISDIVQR
Data set [10] has as its target T1, Mitogen-activated protein kinase 14. As to the kind of experiment: Binding affinity to full length human p38alpha (1 to 360 amino acid residues) expressed in bacterial expression system assessed as percent control number at 1 uM by KINOMEscan assay. The procedure, abridged: as §2
The nature of data set [11]: Mean residence time (0 to t) in Sprague-Dawley rat at 10 mg/kg, po. In kind it is ADME, organism-based. Particulars: in vivo. A digest of the protocol:
as §1

A further data set has as its system PC-3. As to the kind of experiment: Growth inhibition of human PC3 cells after 72 hrs by CellTiter-Glo or CCK-8 assay. It is filed as functional. Particulars: PC-3, 72 h.
For data set [12], the target named is T2, Epithelial discoidin domain-containing receptor 1. As to the kind of experiment: Inhibition of human GST-tagged DDR1 catalytic domain expressed in baculovirus expression system by LanthaScreen assay.
The subject of another data set is A498. The data set is described as follows: Growth inhibition of human A498 cells after 72 hrs by CellTiter-Glo or CCK-8 assay. In kind it is functional. The conditions noted are these: A498, 72 h.

pIC50: −log10 of the molar value. Bounds are passed on as bounds.

The values below come from ChEMBL document CHEMBL4007402 (J Med Chem, 2017).

As to `C=CC(=O)Nc1cc(Nc2ncc(C(=O)Nc3cc(NC(=O)c4cc(OC)c(OC)c(OC)c4)ccc3C)c(NC)n2)ccc1C`, the values for the MRT last in data set [1] and in [11] were 13.4 min and 166 min, respectively. Besides, the time of peak concentration (Tmax) in data set [2] is 11.4 min. Also, the pIC50 in [3] is 6.97; in data set [12], 6.58. Moreover, the GI50 at 72 h in data set [4] and in data set [7] was over 10 µM each time. The values for the Activity in data set [5], in [9] and in data set [10] were 0.05%, 6.5% and 0%, respectively. For the same compound, the GI50 in data set [6] was 0.67 µM; in the data set on ACHN, 4.93 µM; in the data set with PC-3, 3.45 µM; in the data set with A498, over 10 µM. In addition, in [8], the AUC(0-t) at 24 h came out at 13.4 ng·h/mL.
